# According to ChEMBL document CHEMBL1157095, “Antimalarial versus cytotoxic properties of dual drugs derived from 4-aminoquinolines and Mannich bases: interaction with DNA” (J Med Chem, 2010):
# Active and inactive are the calls of the source. No cut-off for these calls is given here.
# Experiments:
# Plasmodium falciparum [1] = test: Antiplasmodial activity against chloroquine-susceptible Plasmodium falciparum D6 infected in human erythrocytes assessed as inhibition of [3H]hypoxanthine uptake after 48 hrs; type: functional, organism-based
# Outline: (§1)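 Strains were cultured in A-positive human blood in RPMI 1640 with 10% human serum, 25 mM HEPES and 25 mM NaHCO3, under 10% O2/5% CO2/85% N2 at 37 °C. Microtests used 0.5% parasitemia and 1.5% hematocrit. Tritiated hypoxanthine (1 μCi/well) was added at time zero, then 48 h incubation, freeze-thaw, harvest and scintillation counting. IC50 was taken by nonlinear regression against drug-free controls.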
# Plasmodium falciparum [2] = test: Antiplasmodial activity against chloroquine-susceptible Plasmodium falciparum 8425 infected in human erythrocytes assessed as inhibition of [3H]hypoxanthine uptake after 48 hrs; type: functional, organism-based; outline: as §1
# Plasmodium falciparum [3] = test: Antiplasmodial activity against chloroquine-susceptible Plasmodium falciparum Voll infected in human erythrocytes assessed as inhibition of [3H]hypoxanthine uptake after 48 hrs; type: functional, organism-based; outline: as §1
# Plasmodium falciparum [4] = test: Antiplasmodial activity against chloroquine-susceptible Plasmodium falciparum L1 infected in human erythrocytes assessed as inhibition of [3H]hypoxanthine uptake after 48 hrs; type: functional, organism-based; outline: as §1
# Plasmodium falciparum [5] = test: Antiplasmodial activity against chloroquine-susceptible Plasmodium falciparum PA infected in human erythrocytes assessed as inhibition of [3H]hypoxanthine uptake after 48 hrs; type: functional, organism-based; outline: as §1
# Plasmodium falciparum [6] = test: Antiplasmodial activity against chloroquine-susceptible Plasmodium falciparum Bres infected in human erythrocytes assessed as inhibition of [3H]hypoxanthine uptake after 48 hrs; type: functional, organism-based; outline: as §1
# Plasmodium falciparum [7] = test: Antiplasmodial activity against chloroquine-susceptible Plasmodium falciparum FCR3 infected in human erythrocytes assessed as inhibition of [3H]hypoxanthine uptake after 48 hrs; type: functional, organism-based; outline: as §1
# Plasmodium falciparum [8] = test: Antiplasmodial activity against chloroquine-susceptible Plasmodium falciparum W2 infected in human erythrocytes assessed as inhibition of [3H]hypoxanthine uptake after 48 hrs; type: functional, organism-based; outline: as §1
# Plasmodium falciparum [9] = test: Antiplasmodial activity against chloroquine-susceptible Plasmodium falciparum K2 infected in human erythrocytes assessed as inhibition of [3H]hypoxanthine uptake after 48 hrs; type: functional, organism-based; outline: as §1
# Plasmodium falciparum [10] = test: Antiplasmodial activity against chloroquine-susceptible Plasmodium falciparum K14 infected in human erythrocytes assessed as inhibition of [3H]hypoxanthine uptake after 48 hrs; type: functional, organism-based; outline: as §1
# MRC5 = test: Cytotoxicity against human MRC5 after 3 days; type: cell-based; conditions: MRC5, 72 h
# Outline: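 MRC-5SV2 cells were grown in Earle's MEM with 5% FCSi and plated at about 10^4 cells/well. After 3 days of incubation, viability was read fluorimetrically with resazurin (ex 550/em 590 nm). Growth reduction was expressed relative to untreated control wells, and CC50 was derived.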
# Plasmodium berghei [11] = test: Antiplasmodial activity against Plasmodium berghei ANKA infected in Swiss mice (Mus musculus) assessed as reduction of parasitaemia at 10 mg/kg, intraperitoneal every day for 4 days; type: functional; conditions: ip, 96 h
# NCH89 = test: Antiproliferative activity against human carmustine-resistant NCH-89 cells assessed as BrdU incorporation after 48 hrs; type: functional, cell-based; conditions: NCH89, 48 h
# Outline: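 NCH89 glioblastoma cells were seeded at 7 × 10^3 cells/well in replicate wells for 24 h. Compound was then added at 0.1-100 μM. After 48 h, BrdU was added at 100 μM final, and incorporation was detected with a BrdU labeling/detection kit.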
# Nucleic Acid [12] = test: Binding affinity to pUC18 DNA at pH 7.5 by UV-Vis spectrophotometry analysis; type: nucleic-acid assay
# Outline: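 A 10 μM drug solution was titrated at room temperature with linearized pUC18 DNA (50% AT), 0.1-50 μM base pairs final. Buffer was TE (10 mM Tris-HCl, 0.1 mM EDTA) with 5 mM NaCl, ionic strength 12 mM. UV-Vis absorption spectra were recorded at 220-380 nm. Kd = DNA concentration at which half the drug is bound.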
# Nucleic Acid [13] = test: Binding affinity to pUC18 DNA at pH 7.5 by spectrofluorimetry analysis; type: nucleic-acid assay
# Outline: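 A 1-10 μM drug solution was titrated at room temperature with linearized pUC18 DNA (50% AT), 0.1-50 μM base pairs final, in TE buffer with 5 mM NaCl (ionic strength 12 mM). Fluorescence used excitation at 320 nm and emission at 340-500 nm, corrected for buffer and instrument response. Kd = DNA concentration giving half-bound drug.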
# Nucleic Acid [14] = test: Binding affinity to pUC18 DNA containing 50% AT assessed as maximum melting temperature at 1 uM by spectrophotometry analysis; type: nucleic-acid assay
# Outline: (§2)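 Drug at 1 μM was mixed with DNA at 15 μM base pairs (15:1 bp:drug) in TE with 5 mM NaCl. Absorbance at 260 nm was recorded from 30-97 °C at 0.5 °C/min, with readings every 0.5 °C. Curves were normalized, smoothed and differentiated. Tmmax = derivative peak maximum; Tmint = middle of the integrated area; Tm1/2 = middle of the peak at half height.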
# Nucleic Acid [15] = test: Binding affinity to pUC18 DNA containing 50% AT assessed as middle of the peak at half height melting temperature at 1 uM by spectrophotometry analysis; type: nucleic-acid assay; outline: as §2
# Nucleic Acid [16] = test: Binding affinity to pUC18 DNA containing 50% AT assessed as middle of the integrated surface melting temperature at 1 uM by spectrophotometry analysis; type: nucleic-acid assay; outline: as §2
# Nucleic Acid [17] = test: Binding affinity to polydAdT DNA containing 100% AT assessed as maximum melting temperature at 1 uM by spectrophotometry analysis; type: nucleic-acid assay; outline: as §2
# Nucleic Acid [18] = test: Binding affinity to polydAdT DNA containing 100% AT assessed as middle of the peak at half height melting temperature at 1 uM by spectrophotometry analysis; type: nucleic-acid assay; outline: as §2
# Nucleic Acid [19] = test: Binding affinity to polydAdT DNA containing 100% AT assessed as middle of the integrated surface melting temperature at 1 uM by spectrophotometry analysis; type: nucleic-acid assay; outline: as §2
# Plasmodium falciparum [20] = test: Antiplasmodial activity against chloroquine-susceptible Plasmodium falciparum 3D7 infected in human erythrocytes assessed as inhibition of [3H]hypoxanthine uptake after 48 hrs; type: functional, organism-based
# Outline: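 Culture in RPMI 1640 with 10% human serum, 25 mM HEPES, 25 mM NaHCO3, A-positive blood, 10% O2/5% CO2/85% N2, 37 C. Isotopic microtest: 0.5% parasitemia, 1.5% hematocrit, 1 μCi tritiated hypoxanthine at time zero, 48 h; freeze-thaw lysis, filter harvest, scintillation count. IC50 = 50% uptake versus drug-free control, nonlinear regression of log dose-response curves.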
# Plasmodium falciparum [21] = test: Antiplasmodial activity against chloroquine-susceptible Plasmodium falciparum FCM29 infected in human erythrocytes assessed as inhibition of [3H]hypoxanthine uptake after 48 hrs; type: functional, organism-based; outline: as §1
# Plasmodium falciparum [22] = test: Antiplasmodial activity against chloroquine-susceptible Plasmodium falciparum NF54 infected in human erythrocytes assessed as inhibition of [3H]hypoxanthine uptake after 48 hrs; type: functional, organism-based
# Outline: (§3)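 Asynchronous ring-stage cultures in human A Rh+ erythrocytes (RPMI 1640, HEPES, NaHCO3, hypoxanthine, 0.5% Albumax II, 5% CO2, 37 C), 1% parasitemia; top final drug concentration 30 μM. After 24 h, [3H]-hypoxanthine (0.2 μCi/well) added, further 48 h incubation; plates freeze-thawed, harvested, uptake counted; IC50 calculated.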
# Plasmodium falciparum [23] = test: Antiplasmodial activity against chloroquine, pyrimethamine, cycloguanil-resistant Plasmodium falciparum K1 infected in human erythrocytes assessed as inhibition of [3H]hypoxanthine uptake after 48 hrs; type: functional, organism-based; outline: as §3
# Plasmodium falciparum [24] = test: Antiplasmodial activity against chloroquine-resistant Plasmodium falciparum Dd2 infected in human erythrocytes assessed as inhibition of [3H]hypoxanthine uptake after 48 hrs; type: functional, organism-based
# Outline: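 Ring-stage infected erythrocytes (0.5% parasitemia, 2.5% hematocrit) exposed to compounds 48 h, then radioactive hypoxanthine 24 h; radioactivity in precipitable material taken as proliferation index for IC50.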
# Mus musculus [25] = test: Toxicity in Plasmodium berghei ANKA-infected CD1 mice (Mus musculus) assessed as mortality at 30 mg/kg, intraperitoneally; type: organism-based; set-up: dose 30 mg/kg, route intraperitoneal; conditions: in vivo, ip
# Outline: (§4)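 Peters 4-day suppressive test, P. berghei ANKA: 18-20 g mice infected iv with 2 × 10^6 parasitized red cells day 0; compounds freshly made in 10% DMSO in sterile PBS, given ip from 2 h postinfection and on days 1-3; daily dose 30 mg/kg or 50 mg/kg; deaths recorded.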
# Mus musculus [26] = test: Toxicity in ip dosed Swiss mouse assessed as mortality at 30 mg/kg, ip; type: organism-based; set-up: dose 30 mg/kg, route intraperitoneal; conditions: in vivo; outline: as §4
# Plasmodium berghei [27] = test: Antiplasmodial activity against Plasmodium berghei ANKA infected in Swiss mice (Mus musculus) assessed as reduction of parasitaemia at 30 mg/kg, intraperitoneally; type: functional, organism-based; set-up: dose 30 mg/kg
# Outline: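 Swiss mice (18-20 g) infected intravenously on day 0 with 2 × 10^6 P. berghei ANKA parasitized red cells. Compound was freshly prepared in 10% DMSO in sterile PBS and given ip, first 2 h postinfection, then on days +1-3 (4-day suppressive test). On day +4, parasitemia was counted microscopically on Giemsa-stained tail-blood films.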
smiles,measurement,setting,value
CCN(CC)CCCC(C)Nc1ccnc2cc(Cl)ccc12 (centres undefined) [CHLOROQUINE],IC90,Plasmodium falciparum [1],0.0444 µM
same,IC90,Plasmodium falciparum [2],0.0592 µM
same,IC90,Plasmodium falciparum [3],0.316 µM
same,IC90,Plasmodium falciparum [4],0.418 µM
same,IC90,Plasmodium falciparum [5],0.483 µM
same,IC90,Plasmodium falciparum [6],0.614 µM
same,IC90,Plasmodium falciparum [7],0.685 µM
same,IC90,Plasmodium falciparum [8],0.693 µM
same,IC90,Plasmodium falciparum [9],0.912 µM
same,IC90,Plasmodium falciparum [10],1.13 µM
same,IC50,MRC5,64 µM
same,inhibition in vivo at 10 mg/kg,Plasmodium berghei [11],98.9%
same,IC50,NCH89,41.2 µM
same,Kd,Nucleic Acid [12],7.5 µM
same,Kd,Nucleic Acid [13],9 µM
same,Tm,Nucleic Acid [14],73.2 °C
same,Tm,Nucleic Acid [15],74.7 °C
same,Tm,Nucleic Acid [16],73.7 °C
same,Tm,Nucleic Acid [17],46.9 °C
same,Tm,Nucleic Acid [18],47 °C
same,Tm,Nucleic Acid [19],46.6 °C
C=C[C@H]1CN2CC[C@H]1C[C@H]2[C@H](O)c1ccnc2ccc(OC)cc12 [QUININE],IC50,Plasmodium falciparum [20],0.104 µM
same,IC90,Plasmodium falciparum [20],0.597 µM
same,IC50,Plasmodium falciparum [1],0.0618 µM
same,IC90,Plasmodium falciparum [1],0.465 µM
same,IC50,Plasmodium falciparum [2],0.13 µM
same,IC90,Plasmodium falciparum [2],0.39 µM
same,IC50,Plasmodium falciparum [3],0.422 µM
same,IC90,Plasmodium falciparum [3],0.843 µM
same,IC50,Plasmodium falciparum [4],0.531 µM
same,IC90,Plasmodium falciparum [4],0.995 µM
same,IC50,Plasmodium falciparum [5],0.627 µM
same,IC90,Plasmodium falciparum [5],1.11 µM
same,IC50,Plasmodium falciparum [6],0.689 µM
same,IC90,Plasmodium falciparum [6],0.614 µM
same,IC50,Plasmodium falciparum [7],0.665 µM
same,IC90,Plasmodium falciparum [7],1.11 µM
same,IC50,Plasmodium falciparum [8],0.684 µM
same,IC90,Plasmodium falciparum [8],1.25 µM
same,IC50,Plasmodium falciparum [9],0.619 µM
same,IC90,Plasmodium falciparum [9],1.51 µM
same,IC50,Plasmodium falciparum [10],0.495 µM
same,IC90,Plasmodium falciparum [10],1.64 µM
same,IC90,Plasmodium falciparum [21],1.2 µM
CN(C)CCC(NCCNc1ccnc2cc(Cl)ccc12)c1ccccc1 (centres undefined),IC50,Plasmodium falciparum [22],0.0071 µM
same,IC50,Plasmodium falciparum [23],0.0619 µM
same,IC50,Plasmodium falciparum [24],0.0256 µM
same,IC50,Plasmodium falciparum [20],0.0081 µM
same,IC90,Plasmodium falciparum [20],0.0144 µM
same,IC50,Plasmodium falciparum [1],0.0122 µM
same,IC90,Plasmodium falciparum [1],0.0167 µM
same,IC50,Plasmodium falciparum [2],0.0088 µM
same,IC90,Plasmodium falciparum [2],0.0169 µM
same,IC50,Plasmodium falciparum [3],0.0652 µM
same,IC90,Plasmodium falciparum [3],0.144 µM
same,IC50,Plasmodium falciparum [4],0.0617 µM
same,IC90,Plasmodium falciparum [4],0.177 µM
same,IC50,Plasmodium falciparum [5],0.161 µM
same,IC90,Plasmodium falciparum [5],0.318 µM
same,IC50,Plasmodium falciparum [6],0.158 µM
same,IC90,Plasmodium falciparum [6],0.31 µM
same,IC50,Plasmodium falciparum [7],0.0644 µM
same,IC90,Plasmodium falciparum [7],0.196 µM
same,IC50,Plasmodium falciparum [8],0.0998 µM
same,IC90,Plasmodium falciparum [8],0.26 µM
same,IC50,Plasmodium falciparum [9],0.0871 µM
same,IC90,Plasmodium falciparum [9],0.247 µM
same,IC50,Plasmodium falciparum [10],0.129 µM
same,IC90,Plasmodium falciparum [10],0.267 µM
same,IC50,Plasmodium falciparum [21],0.244 µM
same,IC90,Plasmodium falciparum [21],0.376 µM
same,IC50,MRC5,27 µM
same,Activity,Mus musculus [25],Toxic
same,Activity,Mus musculus [26],Toxic
same,Activity,Plasmodium berghei [27],Active
same,IC50,NCH89,7.3 µM
same,Kd,Nucleic Acid [12],7 µM
same,Kd,Nucleic Acid [13],8 µM
same,Tm,Nucleic Acid [14],74.4 °C
same,Tm,Nucleic Acid [15],76.5 °C
same,Tm,Nucleic Acid [16],75.5 °C
same,Tm,Nucleic Acid [17],46.8 °C
same,Tm,Nucleic Acid [18],47.4 °C
same,Tm,Nucleic Acid [19],47.1 °C
